Measurements as given in publication PMC10725268 (CPT: Pharmacometrics & Systems Pharmacology, 2023).
Each block holds one molecule with its values, some of them ahead of it. Where a SMILES comes first, the peptide text is derived from it. Bridges are numbered along the chain shown (N, C = ends). [ ]: non-standard residue; d: D form. The star is where a group is joined. Heptanoyl(6-Me) = CC(C)CCCCC(=O)*; X1 = CC[C@H](C)CCCCC(=O)*; Dab = NCC[C@H](N)C(=O)O

What was measured:
patients receiving PMB = settings: cited from earlier work
critically ill patients [1] = type: in vivo, human
Outline: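 Intravenous dosing: 2.5 mg/kg loading dose (not all patients), then 2.5–3 mg/kg/day in two divided doses. After ≥48 h, mid-interval plasma concentration was sampled 6 h post-dose. Variables with p < 0.05 in univariate logistic regression entered forward-stepwise multivariate regression, with fit checked by Hosmer–Lemeshow. ROC cutoff was taken at the maximum Youden index. AKI probability came from a logistic equation on C1/2t.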

critically ill patients [2] = assay: PMB-induced acute kidney injury; type: in vivo, human
Outline: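 ICU adults (>18 years) with MDR Gram-negative infection, given intravenous PMB (sulfate) for ≥2 days with plasma monitoring. Excluded: baseline serum creatinine >1.5 mg/dl or prior renal replacement. AKI (KDIGO) was a serum creatinine rise ≥0.3 mg/dl within 48 h, >1.5-fold within 7 days, or urine output <0.5 ml/kg/h for >6 h.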

critically ill patients [3] = assay: Clinical outcome during intravenous PMB treatment; type: in vivo, human
Outline: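 Single-centre ICU cohort, August 2020–July 2022: adults on intravenous PMB for ≥2 days with MDR Gram-negative infection. Excluded: baseline creatinine >1.5 mg/dl, prior renal replacement, or a changed maintenance dose. Prognosis and adverse events were taken from hospital records. AKI and non-AKI groups were compared by chi-square or Fisher's exact test.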

[4] = Estimation of PMB AUC0-24 from timed steady-state plasma concentrations; type: in vivo, human; settings: mean ± SD; for AUC(0-t): human, iv, AUC0–24, trapezoidal area
[5] = Steady-state plasma concentrations of PMB; type: in vivo; settings: human, iv
Outline: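 Blood drawn after ≥48 h of dosing; peak taken immediately after infusion end. Samples centrifuged 885 g, 10 min; supernatant stored −80°C. PMB1 and PMB2 measured by UPLC-MS/MS on a C18 column (2.6 μm, 3.0 × 50 mm), 40°C, 0.3 ml/min. Gradient: 0.1% formic acid in water versus acetonitrile. Total PMB is the sum of PMB1 and PMB2.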

[6] = one-compartment model, AKI (n = 30)
[7] = one-compartment model, Non-AKI (n = 25)
[8] = one-compartment model, Overall (n = 55)

Structure (SMILES): CC[C@H](C)CCCCC(=O)N[C@@H](CCN)C(=O)N[C@H](C(=O)N[C@@H](CCN)C(=O)N[C@H]1CCNC(=O)[C@H]([C@@H](C)O)NC(=O)[C@H](CCN)NC(=O)[C@H](CCN)NC(=O)[C@H](CC(C)C)NC(=O)[C@@H](Cc2ccccc2)NC(=O)[C@H](CCN)NC1=O)[C@@H](C)O [PMB1, polymyxin B1] (X1-[Dab]T[Dab][Dab][Dab][dF]L[Dab][Dab]T; lactam 4-C)
peak concentration above which the probability of AKI would be >50% (patients receiving PMB; ref 17 (Deng et al.)): > 5.23 µg/mL

Structure (SMILES): CC[C@H](C)CCCCC(=O)N[C@@H](CCN)C(=O)N[C@H](C(=O)N[C@@H](CCN)C(=O)N[C@H]1CCNC(=O)[C@H]([C@@H](C)O)NC(=O)[C@H](CCN)NC(=O)[C@H](CCN)NC(=O)[C@H](CC(C)C)NC(=O)[C@@H](Cc2ccccc2)NC(=O)[C@H](CCN)NC1=O)[C@@H](C)O [PMB, polymyxin B] (X1-[Dab]T[Dab][Dab][Dab][dF]L[Dab][Dab]T; lactam 4-C)
optimal cutoff value of C1/2t for predicting PMB-induced AKI (critically ill patients [1]; ROC curve, Youden index, p = 0.002, 66.7% sensitivity, 72% specificity): 3.47 µg/mL | C1/2t at which the probability of AKI was >50% (critically ill patients [1]; univariate logistic regression, Equation 5): ≥ 3.24 mg/L | overall AKI incidence (critically ill patients [2]; 30 of 55 patients on intravenous PMB, KDIGO definition): 54.5% | patients who developed AKI on Day 3 (critically ill patients [2]; after PMB administration): 13.3% | patients who developed AKI within 7 days (critically ill patients [2]; share of the AKI group (n = 30)): 46.7% | 30-day mortality rate (critically ill patients [3]; AKI group): 46.7% | 30-day mortality rate (critically ill patients [3]; non-AKI group): 20% | trough concentration limit suggested to reduce the risk of AKI (patients receiving PMB; ref 16 (Han et al.)): < 3.13 mg/L | nephrotoxicity compared with colistin (patients receiving PMB; systematic review and meta-analysis): lower nephrotoxicity than colistin | AUC(0-t) ([4]; based on Cmin(B) and Cmax(B), AKI (n = 30)): 128 ± 36.2 µg·h/mL | AUC(0-t) ([4]; based on Cmin(B) and Cmax(B), Non-AKI (n = 25)): 102 ± 30.9 µg·h/mL | AUC(0-t) ([4]; based on Cmin(B) and Cmax(B), Overall (n = 55)): 116 ± 36 µg·h/mL | AUC(0-t) ([4]; based on Cmin(B), C1/2t(B), and Cmax(B), AKI (n = 30)): 110 ± 31.3 µg·h/mL | AUC(0-t) ([4]; based on Cmin(B), C1/2t(B), and Cmax(B), Non-AKI (n = 25)): 85.4 ± 24.4 µg·h/mL | AUC(0-t) ([4]; based on Cmin(B), C1/2t(B), and Cmax(B), Overall (n = 55)): 99.1 ± 30.8 µg·h/mL | AUC0–24, first-order pharmacokinetic equation, based on C1/2t(B) and Cmax(B) (AUC1/2t,max) [4, 6]: 103.7 ± 31.2 µg·h/mL | AUC0–24, first-order pharmacokinetic equation, based on Cmin(B) and C1/2t(B) [4, 6]: 100.7 ± 34.8 µg·h/mL | AUC0–24, first-order pharmacokinetic equation, based on Cmin(B) and Cmax(B) [4, 6]: 115.7 ± 35.1 µg·h/mL | AUC0–24, first-order pharmacokinetic equation, based on Cmin(B) and C1/2t(B) [4, 7]: 72.8 ± 21.2 µg·h/mL | AUC0–24, first-order pharmacokinetic equation, based on Cmin(B) and Cmax(B) [4, 7]: 90.2 ± 28.4 µg·h/mL | AUC0–24, first-order pharmacokinetic equation, based on Cmin(B) and C1/2t(B) [4, 8]: 88.1 ± 32.3 µg·h/mL | AUC0–24, first-order pharmacokinetic equation, based on Cmin(B) and Cmax(B) [4, 8]: 104.1 ± 34.4 µg·h/mL

Cmax [5]: 1000 ng/mL
Structure (SMILES): CC(C)CCCCC(=O)N[C@@H](CCN)C(=O)N[C@H](C(=O)N[C@@H](CCN)C(=O)N[C@H]1CCNC(=O)[C@H]([C@@H](C)O)NC(=O)[C@H](CCN)NC(=O)[C@H](CCN)NC(=O)[C@H](CC(C)C)NC(=O)[C@@H](Cc2ccccc2)NC(=O)[C@H](CCN)NC1=O)[C@@H](C)O [PMB2, polymyxin B2] ({Heptanoyl(6-Me)}-[Dab]T[Dab][Dab][Dab][dF]L[Dab][Dab]T; lactam 4-C)
